Screening data deposited in PubChem by Johns Hopkins Ion Channel Center.
KCNQ1 act = potentiators or activators of KCNQ1 channel, primary screen, cell-based, thallium flux, high-throughput. CHO-K1 KCNQ1, thallium flux FluxOR fluorescence; active compounds read high. Potassium voltage-gated channel subfamily KQT member 1 (Homo sapiens), P51787. AID 2648, 2010. 0.35% of 310,000 active. B-score at 10 µM;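 active means fluorescence ratio B-score, a plate-corrected score, at least three library SD, with initial intensity B-score within 5 SD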
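assay system = KCNQ1-transfected CHO-K1 cells | medium = assay buffer with matched DMSO | probe or stimulus = depolarizing K+/Tl+ stimulus, K2SO4 and Tl2SO4 each 12.5 mM in 5x stock | dosing = single dose | incubation = dye 90 min, compound 20 min, room temperature | detection = kinetic FluxOR fluorescence, 10 s baseline plus 110 s post-stimulus | evaluation = ratio B score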
KCNK3 inh = human KCNK3 channel inhibitors, primary screen, CHO cells, FluxOR thallium flux, B-score | Potassium channel subfamily K member 3 (Homo sapiens), O14649 | FluxOR fluorescence; active compounds read low | B-score at 10 µM | 0.84% of 340,000 active;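 active means B-score under library mean minus 4 SD, starting fluorescence ratio at most library mean plus 5 SD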;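 further: more negative B-score means stronger inhibition of thallium flux through KCNK3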
Target sequence (O14649 whole entry, looked up): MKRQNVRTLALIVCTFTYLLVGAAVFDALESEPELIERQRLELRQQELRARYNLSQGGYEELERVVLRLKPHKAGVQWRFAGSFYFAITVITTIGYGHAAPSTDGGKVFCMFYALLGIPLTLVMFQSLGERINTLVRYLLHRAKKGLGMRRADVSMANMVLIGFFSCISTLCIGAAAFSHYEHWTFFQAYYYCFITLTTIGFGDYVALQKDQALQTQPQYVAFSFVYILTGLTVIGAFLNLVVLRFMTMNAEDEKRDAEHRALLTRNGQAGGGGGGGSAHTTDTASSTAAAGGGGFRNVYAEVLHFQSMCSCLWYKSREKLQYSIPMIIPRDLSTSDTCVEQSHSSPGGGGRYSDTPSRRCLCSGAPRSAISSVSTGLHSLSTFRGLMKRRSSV
KCNK9 block = KCNK9 potassium channel inhibitors, primary screen, HEK293 cells, thallium flux | Potassium channel subfamily K member 9 (Homo sapiens), Q9NPC2 | FluxOR thallium flux fluorescence; active compounds read low | B-score at 10 µM | 1.2% of 310,000 active | AID 488922, 2010;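 active means ratio B-score over 3 SD below the library mean, with starting fluorescence within 5 SD of its mean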;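 further: negative B-score means less thallium flux so channel inhibition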
Kir21 inh = inhibitors of mouse Kir2.1 inward-rectifier potassium channel; B-score at 10 µM; HEK293-Kir2.1, FluxOR thallium flux fluorescence; active compounds read low; Inward rectifier potassium channel 2 (Mus musculus), P35561; 0.85% of 310,000 active;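 active means fluorescence ratio B-score at or below minus 3 SD of library scores, with starting-brightness B-score within 2 SD, cut at about -4.2 in these data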;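 further: channel flux triggered by added potassium and thallium sulfate stimulus; B-score of peak minus minimum fluorescence over baseline after thallium stimulus; more negative B-score means stronger Kir2.1 block with less thallium influx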
KCNQ1 inh = inhibitors of human KCNQ1 channel, primary screen, cell-based, thallium flux, high-throughput; 1.3% of 310,000 active; B-score at 10 µM; Potassium voltage-gated channel subfamily KQT member 1 (Homo sapiens), P51787; CHO-K1 KCNQ1, FluxOR thallium flux fluorescence; active compounds read high; AID 2642, 2010;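 active means compounds whose thallium flux B-score, printed positive for inhibition, exceeds three library SD while starting fluorescence stays within three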;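 further: channel opened by potassium depolarization with thallium stimulus after 20 min compound exposure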
hERG protect = hERG rescue from dofetilide block, primary screen, cell-based, CHO-hERG, FluxOR thallium flux, dofetilide IC70. 0.51% of 310,000 active. dofetilide IC70 present. AID 1511, 2009. Voltage-gated inwardly rectifying potassium channel KCNH2 (Homo sapiens), Q12809. activation (rescue from dofetilide block), less the hit threshold, % at 10 µM;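 active means activation above the mean of controls blocked by dofetilide plus 5 SD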;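 further: thallium influx through hERG after potassium depolarization seen as dye fluorescence rise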
Hits are given with their value; i = inactive; nt = not tested or not shown. Hits are enriched below; roughly 3.8% of the tested compounds scored in any of these assays.

SMILES	KCNQ1 act	KCNK3 inh	KCNK9 block	Kir21 inh	KCNQ1 inh	hERG protect
O=S(=O)(c1ccc(SCc2ccc(Br)cc2)nc1)N1CCCCC1	nt	-10	nt	nt	nt	nt
COc1cccc2[nH]c3c(N4CCc5ccccc5C4)ncnc3c12	i	nt	i	i	i	i
COc1ccc(-n2cc(-c3ccccc3)c3c(=O)[nH]cnc32)cc1	i	i	i	i	i	i
Cc1cc(C(=O)Nn2c(-c3ccc(Br)cc3)nc3ccccc3c2=O)ccc1[N+](=O)[O-]	i	i	i	i	6	i
Cc1ccc(C)c2[nH]c(=O)c(CN(Cc3ccc4c(c3)OCO4)Cc3nnnn3Cc3ccco3)cc12	i	-9.4	-7.1	i	i	i
OC(COc1c(F)cc(Br)cc1F)CN1CCc2ccccc2C1 (stereo not given)	i	i	i	-7	i	i
C/C(=N\NC(=S)NCc1ccccc1)c1ccc(C#N)cc1	i	i	i	i	i	i
O=C(COc1ccccc1F)NC12CC3CC(CC(C3)C1)C2	i	i	i	i	i	i
COC(=O)c1cccc2c(C(=O)O)cc(-c3ccccc3)nc12	nt	i	nt	nt	nt	nt
Cc1ccc2nsnc2c1S(=O)(=O)Nc1cccc2nsnc12	11	i	i	i	i	5.2
CC(C)(C)c1ccc(OC(=O)c2cccnc2)cc1	i	i	i	-4.5	i	i
Cc1cccc(Oc2ccc(NC(=O)c3ccccc3C(=O)O)cc2)c1C	i	i	i	i	i	5.6
CC(C)Cc1nc2ccccc2n1CCc1ccccc1	i	i	i	-6.5	i	i
CC(C)CCNC(=O)C1CC(=O)N(CCc2ccccc2)C1 (stereo not given)	i	i	i	i	i	i
Cc1ccc(C)c(NC(=O)CN(C)C(=O)c2ccccc2Cc2ccccc2)c1	i	i	i	-4.3	i	i
CC(C(=O)NCCCc1ccccc1)c1ccc([N+](=O)[O-])cc1 (stereo not given)	i	i	i	-4.42	i	i
CCCn1c2c(c(O)c(C(=O)Nc3nc(C)cs3)c1=O)CCCC2	i	nt	i	i	i	i
Oc1c(Br)cc(Br)cc1C=Nc1ccc2[nH]ncc2c1	10	i	-7.69	i	i	5.4
Cc1cccc(-c2noc(CCC(=O)N3CCN(c4cc(C)ccc4C)CC3)n2)c1	nt	-9.77	nt	nt	nt	nt
CCN(CC)c1nc2ccccc2c(N)c1-c1ccccc1	i	i	i	-5.1	i	i
CS(=O)(=O)Nc1cccc(C2=NN(C(=O)c3ccc(F)cc3)C(c3cccs3)C2)c1 (stereo not given)	i	i	i	i	i	i
Cc1ccc(C(=O)C2(C)C3c4cc(Br)ccc4OC(=O)C32C(=O)c2ccco2)cc1 (stereo not given)	i	i	-7.7	i	i	i
O=C(NCCSCc1c(F)cccc1Cl)Nc1ccccc1	i	i	i	i	i	i
O=C(CSc1nc(-c2ccc(F)cc2)cs1)NC(=O)NCc1ccco1	i	i	i	i	i	4.9
COc1ccc(C)cc1S(=O)(=O)N(C)CC(=O)NCc1ccncc1	i	i	i	i	i	i
SMILES	KCNQ1 act	KCNK3 inh	KCNK9 block	Kir21 inh	KCNQ1 inh	hERG protect
CC(OC(=O)c1cc(Br)ccc1O)C(=O)Nc1ccc(S(=O)(=O)N2CCCC2)cc1 (stereo not given)	i	i	i	i	i	i
CCN(CCNCC(O)COCc1ccc(Cl)cc1)c1cccc(C)c1 (stereo not given)	i	i	i	-7.5	i	i
CCCCn1c(=O)[nH]c(=O)c2c1nc(Cn1ncc(Cl)c(Cl)c1=O)n2CCC	11	i	i	i	i	i
CCCC/C(O)=C1\C(=O)CCCC1=NCCc1c(C)[nH]c2ccccc12	i	i	i	-4.4	i	i
CNC(=S)N1CCn2cccc2C1c1cc(OC)c(OC)c(OC)c1 (stereo not given)	i	i	i	i	i	i
O=C(/C=C/c1ccccc1)c1ccc2c(c1)OCO2	i	i	i	i	i	i
O=C(NCC1CCCO1)c1cc2c([nH]c3ccccc32)c(-c2cccc(Br)c2)n1 (stereo not given)	i	i	i	i	11	i
CCCn1nc(C(=O)Nc2nnc(CC)s2)c2ccccc2c1=O	i	i	i	i	i	i
CCC(C)NC(=O)c1ccc(CSCc2ccccc2Cl)o1 (stereo not given)	i	i	-6.7	i	i	i
CCC(C)c1ccccc1NC(=O)CN1CCN(C/C=C/c2ccccc2)CC1 (stereo not given)	i	i	i	-4.5	i	i
COc1ccc(NC(=O)CC2C(=O)N(C)C(=S)N2CCc2ccc(F)cc2)cc1 (stereo not given)	i	i	i	i	i	i
CN1CCN(c2ccc(Nc3ccnc4cc(Cl)ccc34)cc2)CC1	i	i	i	-6.8	i	i
O=C(Nn1cnc2ccccc2c1=O)c1ccc([N+](=O)[O-])cc1	i	i	i	i	i	i
CCOC(CNC(=O)CN1C(=O)COc2ccc(S(=O)(=O)N3CC(C)CC(C)C3)cc21)OCC (stereo not given)	i	i	i	i	i	i
COc1cc(NC(=O)c2cc(-c3ccccc3Cl)on2)cc(OC)c1OC	i	i	i	i	i	i
Cc1c(C(=O)N2CCN(Cc3ccc4c(c3)OCO4)CC2)sc2ncnc(N3CCN(c4ccccc4F)CC3)c12	i	i	i	i	i	i
Cc1cccc(C)c1OCC(O)CN1CCc2ccccc2C1 (stereo not given)	i	i	i	i	i	i
O=C(Nc1ccon1)c1nc[nH]c1C(=O)N1CCN(c2ccccc2)CC1	nt	i	nt	nt	nt	nt
CCOC(=O)c1cc(-c2nnc(-c3ccc(Oc4ccccc4)cc3)o2)c(C)nc1C	i	-10	i	i	i	i
O=C(COC(=O)c1ccc(Br)cc1)NCCc1ccccc1	i	i	i	i	i	i
CCc1ccccc1NC(=O)c1ccccc1Sc1ccc([N+](=O)[O-])cc1Cl	i	i	-7.16	i	i	i
COC(=O)Oc1ccc(/C=C/C(=O)OC(C)C)cc1OC(=O)OC	i	i	i	i	i	6.6
COC(=O)C1=C(C)NC2=C(C(=O)CCC2)C1c1ccc(-c2ccsc2C(=O)OC)o1 (stereo not given)	i	i	i	i	i	14
CNc1c([N+](=O)[O-])cnn1-c1ccc(Cl)cc1	i	i	-7.9	i	i	i
CCCCCCCCCCC[N+](C)(C)CC/C=C1/c2ccccc2Sc2ccc(Cl)cc21	9	i	i	i	i	i
